# Sampled rows, rich in hits. Any-hit rate of the full collection: about 1.9%.
# TbHK1 inh: blocks Trypanosoma brucei hexokinase 1 activity | AID 1430 | 220,000 tested, 0.11% active | recombinant TbHK1, G6PDH-coupled NADH A340 | inhibition, % at 10 µM;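 active = inhibition of 50% or more in the single-dose primary screen; inactive = inhibition below 50%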
# Runt-CBFb FRET: Runt domain-CBFb interaction inhibition. Q01196+Q13951. Cerulean-Runt/Venus-CBFb FRET ratio 530/480, 1 h. inhibition, % at 20 µM. 220,000 tested, 0.46% active;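 active = inhibition over about 50% at 20 µM in the single-dose screen, limit read from the data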;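 note: 0% = DMSO wells and 100% = excess unlabeled CBFb competitor control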
#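 System: Cerulean-labeled Runt domain protein | Quantity: 100 nM of each labeled protein | Schedule: 1 h compound exposure, room temperature | Detection: Fluorescence energy transfer, 422 nm excitation, 530/480 nm emission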
# Hck-Nef inh: human Hck-Nef kinase inhibition; P08631; inhibition, % at 20 µM; 220,000 tested, 0.68% active; AID 463187; Recombinant Hck-YEEI plus Nef, Z-Lyte FRET kinase assay;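 active = Hck-Nef kinase inhibition above about 50%, limit read from the data; inactive = inhibition below that limit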;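 note: 0% = DMSO with Hck plus Nef and 100% = Hck alone without Nef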
# Target sequence (P08631 whole entry, looked up): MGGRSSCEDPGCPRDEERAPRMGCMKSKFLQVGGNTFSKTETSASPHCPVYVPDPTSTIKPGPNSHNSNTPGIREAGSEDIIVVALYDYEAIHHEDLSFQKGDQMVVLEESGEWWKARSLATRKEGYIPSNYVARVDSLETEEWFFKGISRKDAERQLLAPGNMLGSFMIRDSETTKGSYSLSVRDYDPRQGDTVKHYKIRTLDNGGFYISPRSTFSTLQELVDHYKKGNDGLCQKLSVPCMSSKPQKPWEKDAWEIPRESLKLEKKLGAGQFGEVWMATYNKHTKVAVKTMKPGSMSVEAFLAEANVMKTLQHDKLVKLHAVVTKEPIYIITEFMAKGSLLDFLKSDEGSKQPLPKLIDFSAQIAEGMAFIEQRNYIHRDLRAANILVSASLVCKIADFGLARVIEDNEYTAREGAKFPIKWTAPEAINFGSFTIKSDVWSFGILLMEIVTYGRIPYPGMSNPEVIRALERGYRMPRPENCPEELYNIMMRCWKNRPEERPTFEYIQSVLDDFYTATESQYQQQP
# RanGTP-Imp inh: inhibitors of RanGTP-importin-beta interaction, primary screen, biochemical, FRET, CFP-Ran, YFP-importin-beta, homogeneous; cell-free CFP-Ran/YFP-importin-beta FRET ratio; inhibition, % (no concentration beside the values); 300,000 tested, 1.1% active;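 active = more than half of the replicate wells show a fall in the fluorescence ratio signal beyond about 16%, limit read from the data, passing the limit was not always enough; inconclusive = exactly half of the replicate wells pass the set limit; inactive = fewer than half of replicates pass the limit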;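 note: 0% = DMSO wells and 100% = Ran loaded with GDP instead of GTP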
# Runt-SMMHC FRET: inhibitors of human RUNX1 Runt domain binding to CBFb-SMMHC; 220,000 tested, 0.74% active; inhibition, % at 20 µM; AID 1434; Q01196+Q13951; Cerulean-Runt/Venus-CBFb-SMMHC FRET ratio 530/480, 1 h;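 active = mean inhibition across duplicate retests at 20 µM reaching about 50%, limit read from the data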;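 note: 0% = DMSO wells and 100% = wells with excess untagged CBFb-SMMHC; inhibitors lower the FRET ratio by blocking Runt binding to CBFb-SMMHC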
# Hck Nef conf: Hck-Nef kinase inhibition, confirmation | shares compounds with Hck-Nef inh | Recombinant Hck-YEEI:Nef, Z-Lyte FRET kinase assay | calls only at 10 µM | 1,300 tested, 28% active;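 active = average inhibition of at least 50%, with Z-scores no higher than 3 in both the phospho-tyrosine peptide and fluorescence counterscreens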
# Starred values were filed as active, the others as inactive; i = inactive; ? = inconclusive; nt = no result given; + = active, no number.
SMILES,TbHK1 inh,Runt-CBFb FRET,Hck-Nef inh,RanGTP-Imp inh,Runt-SMMHC FRET,Hck Nef conf
O=C(O)c1ccc(N2C(=O)/C(=C/c3ccc(-c4ccc([N+](=O)[O-])cc4)o3)C=C2c2ccccc2)cc1,28.3,10.6,72.1*,-11.0,-44.5,+
CCOC(=O)Nc1ccc(Oc2ccccc2)cc1,-0.7,-0.1,2.2,-3.4,-3.5,nt
O=C(CSc1nnc(-c2ccco2)c(-c2ccco2)n1)c1ccccc1,-5.1,nt,69.2*,?,nt,i
COc1ccc(-c2cc(-c3ccco3)[nH]c(=O)c2C#N)cc1OC,-25.7,14.6,53.4*,8.1,29.4,i
c1ccc(-c2nnc(-c3ccccc3)o2)cc1,4.7,nt,1.0,3.3,-0.3,nt
O=C(O)CCCN1C(=O)/C(=C/C=C/c2ccco2)SC1=S,-0.4,45.5,83.5*,-8.8,-2.7,i
Cc1c(C)c2cc(Cl)c(O)c(CN3CCCCC3)c2oc1=O,-17.6,35.1,66.9*,?,88.7*,i
CN(C)c1ccc2c3c(ccc(N(C)C)c13)C(=O)OC2,-14.9,-3.6,11.9,-4.2,-17.6,nt
O=c1cc(CO)[nH]cc1OCc1ccccc1,-15.5,-0.1,18.5,-4.7,-1.8,nt
O=C(CCNC(=O)N1CCn2c1nc1ccccc12)NCc1ccccc1,nt,nt,nt,6.8,nt,nt
COc1ccc2nc(-n3c(O)c(C4=c5ccccc5=NC4=O)[nH]c3=S)sc2c1,19.1,-12.0,102.5*,-9.7,-12.0,+
COc1cc(NC(=O)c2cccs2)c(OC)cc1NC(=O)CCC(=O)Nc1ccc2ncccc2c1,-4.9,-4.2,65.3*,2.2,-14.5,i
Cc1cccc(NC(=O)c2cc3cc([N+](=O)[O-])ccc3s2)n1,-6.0,-2.7,51.1*,?,-4.0,i
CCOC(=O)c1cc(C(=O)Nc2ccc(C)c(F)c2)nn1C,4.0,-1.6,106.1*,0.7,1.0,i
Cc1cc(SCC(=O)OCC(=O)c2c(N)n(C)c(=O)n(C)c2=O)c(C)cc1Br,1.8,-3.3,55.0*,0.8,-1.8,i
Nc1c(C(=O)N/N=C/c2ccccc2)cnn1-c1ccccc1,0.5,0.6,67.9*,2.0,0.1,i
Cc1cccc(C(C(=O)NC2CCCC2)N(C(=O)c2csnn2)C2CCCC2)c1 (centres undefined),nt,nt,nt,0.7,nt,nt
Cc1ccc(-n2c(O)c(C=Nc3ccccc3-c3n[nH]c(=S)[nH]c3=O)c3ccccc3c2=O)cc1C,1.2,-6.2,84.4*,-1.0,-3.8,+
Cc1ccsc1/C=N/Nc1ncnc2nc[nH]c12,-51.6,1.8,75.6*,-3.4,-5.4,+
Cc1cc(C)n(CCN(C)C(=O)C2CCC(=O)N(CCc3cccc(F)c3)C2)n1 (centres undefined),nt,nt,nt,6.2,nt,nt
Cc1ccc(NC(=O)CCC(=O)N/N=C/c2coc3ccccc3c2=O)cc1,0.5,-3.7,64.0*,?,-1.6,+
CCn1c(=O)n(CC(=O)Nc2cccc(OC)c2)c(=O)c2ccccc21,-0.2,0.7,-9.9,1.0,-1.4,nt
COc1ccc2nc(C)cc(SCC(=O)N/N=C/c3cccc4ccccc34)c2c1,-27.6,-4.1,91.3*,2.7,-10.9,i
COc1ccccc1NC(=O)Cn1c(O)c(N=NC(=O)c2ccccc2O)c2ccccc21,-16.5,-4.9,90.9*,2.5,-13.0,i
CCOc1cc(N2CCOCC2)c(OCC)cc1NC(=O)c1ccc2ccccc2n1,-11.0,2.2,64.2*,-2.4,-1.6,i
SMILES,TbHK1 inh,Runt-CBFb FRET,Hck-Nef inh,RanGTP-Imp inh,Runt-SMMHC FRET,Hck Nef conf
Cc1cc(C=C2C(=O)c3ccccc3C2=O)c(C)n1-c1cccc(C(=O)O)c1,3.2,-33.7,73.7*,1.7,-114.2,+
COc1ccc(OC)c2[nH]c(=O)c(CCNC(=O)Cc3cccs3)cc12,-2.2,-0.6,5.7,-0.7,-0.5,nt
C(=N\Nc1ncnc2nc[nH]c12)/c1cccs1,-60.1,0.7,81.6*,-6.4,0.8,+
COc1cc2c(cc1OC)C(C)N(C(=O)c1cc3c(C)cc(C)cc3[nH]1)CC2 (centres undefined),nt,nt,nt,0.2,nt,nt
COCCNC(=O)/C(C#N)=C/c1c(N2CCN(c3cccc(Cl)c3)CC2)nc2c(C)cccn2c1=O,nt,nt,nt,14.0,nt,nt
COc1cccc(CNC(=O)Cn2c(=O)c3cccn3c3ccccc32)c1,nt,nt,nt,-0.6,nt,nt
COc1ccc(N=Cc2c[nH][nH]c2=O)cc1,-24.3,-2.3,2.6,-0.7,1.8,nt
CCN1CCN(c2c(Cl)cccc2NC(=O)c2cc3ccccc3o2)CC1,nt,nt,nt,-1.9,nt,nt
COc1cccc(/C=N/Nc2ncnc3c2[nH]c2ccc(C)cc23)c1OC,-30.9,-11.5,66.2*,7.4,-7.2,i
CC(C)(C)c1ccc(C(=O)Nc2ccc(O)c3c(=O)cc(-c4cccc(Cl)c4)oc23)cc1,-8.9,1.8,24.8,-6.8,-6.7,nt
CC1(C)CC(=O)C2=C(C1)OC1=C(C(=O)CC(C)(C)C1)C2c1ccc(O)c([N+](=O)[O-])c1,-7.0,-3.4,-12.4,0.0,-1.2,nt
COc1cccc(/C=C/C(=O)NCc2ccc3c(c2)OCO3)c1,nt,nt,nt,5.4,nt,nt
O=C(Nc1cnn(C23CC4CC(CC(C4)C2)C3)c1)c1cnn2c(C(F)(F)F)cc(-c3ccco3)nc12,-18.9,-6.0,81.3*,?,-7.0,+
Cc1cc(O)c(-c2cc(C(=O)Nc3sc4c(c3C(=O)NCc3ccco3)CCC4)[nH]n2)cc1C,-31.3,-10.3,58.7*,?,-8.4,i
O=C(O)c1c2c(nc3ccccc13)/C(=C/c1c(F)cccc1F)CCC2,nt,nt,nt,75.0*,nt,nt
O=C(O)c1c2c(nc3ccccc13)/C(=C/c1ccc(O)cc1)CC2,-2.6,20.3,-18.7,-9.9,86.3*,nt
Cc1ccccc1/C=N/Nc1ncnc2nc[nH]c12,-101.2,-1.4,74.8*,1.1,0.8,+
CCOC(=O)c1c(NC(=O)/C=C/C(=O)O)sc(C)c1-c1ccc(Cl)cc1,-10.3,-6.2,107.4*,4.7,-4.8,+
CCOC(=O)N1CCN(c2c(N3CCN(c4ccc(OC)cc4)CC3)c(=O)c2=O)CC1,-11.5,3.0,0.8,-1.9,4.4,nt
COc1ccc(OC)c(NC(=O)c2ccc3c(=O)n(CCc4ccccc4)c(=S)[nH]c3c2)c1,-7.1,0.9,0.7,-2.7,0.6,nt
COc1cccc(-n2c(C)c3c(OC)cccc(=O)c3c2C)c1,-3.8,3.6,50.9*,0.3,-9.1,i
CCc1cc(=O)oc2cc3occ(-c4ccc(OC)c(F)c4)c3cc12,-1.3,-2.8,57.5*,-1.0,-5.0,i
O=C(CCc1ccccc1)NNC(=O)Nc1ccc(F)c(Cl)c1,nt,nt,nt,2.4,nt,nt
CCN1CCN(C(=O)C2CCC(=O)N(Cc3cccc(C(F)(F)F)c3)C2)CC1 (centres undefined),nt,nt,nt,0.7,nt,nt
CCNC(=O)c1c(NC(=O)c2cc(-c3cc(C)ccc3O)n[nH]2)sc2c1CCCC2,-13.7,-24.5,99.9*,5.8,-24.1,i
